The results in this text go back to ChEMBL document CHEMBL1250521, “Design, synthesis, and preliminary biological evaluation of new isoform-selective f-current blockers” (J Med Chem, 2010).

The target of assay [1] is Potassium/sodium hyperpolarization-activated cyclic nucleotide-gated channel 1 (Mus musculus) (UniProt O88704). Kind of assay: Blockade of mouse HCN1 expressed in HEK293 cells at 5 uM at -120 f-current amplitude by patch-clamp electrophysiological assay relative to control. It is filed as cell-based. The gist of the method:
(§1)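 Single-concentration patch-clamp screen at 5 μM on HEK293 cells stably expressing mouse HCN1 or human HCN4. f-current block normalized to control; mean ± SEM of three to five experiments.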
A general note: In patch-clamp work, channel activity is measured electrically.

Assay [2] concerns the target T1, Potassium/sodium hyperpolarization-activated cyclic nucleotide-gated channel 4 (Homo sapiens) (UniProt Q9Y3Q4).
T1 sequence (whole entry): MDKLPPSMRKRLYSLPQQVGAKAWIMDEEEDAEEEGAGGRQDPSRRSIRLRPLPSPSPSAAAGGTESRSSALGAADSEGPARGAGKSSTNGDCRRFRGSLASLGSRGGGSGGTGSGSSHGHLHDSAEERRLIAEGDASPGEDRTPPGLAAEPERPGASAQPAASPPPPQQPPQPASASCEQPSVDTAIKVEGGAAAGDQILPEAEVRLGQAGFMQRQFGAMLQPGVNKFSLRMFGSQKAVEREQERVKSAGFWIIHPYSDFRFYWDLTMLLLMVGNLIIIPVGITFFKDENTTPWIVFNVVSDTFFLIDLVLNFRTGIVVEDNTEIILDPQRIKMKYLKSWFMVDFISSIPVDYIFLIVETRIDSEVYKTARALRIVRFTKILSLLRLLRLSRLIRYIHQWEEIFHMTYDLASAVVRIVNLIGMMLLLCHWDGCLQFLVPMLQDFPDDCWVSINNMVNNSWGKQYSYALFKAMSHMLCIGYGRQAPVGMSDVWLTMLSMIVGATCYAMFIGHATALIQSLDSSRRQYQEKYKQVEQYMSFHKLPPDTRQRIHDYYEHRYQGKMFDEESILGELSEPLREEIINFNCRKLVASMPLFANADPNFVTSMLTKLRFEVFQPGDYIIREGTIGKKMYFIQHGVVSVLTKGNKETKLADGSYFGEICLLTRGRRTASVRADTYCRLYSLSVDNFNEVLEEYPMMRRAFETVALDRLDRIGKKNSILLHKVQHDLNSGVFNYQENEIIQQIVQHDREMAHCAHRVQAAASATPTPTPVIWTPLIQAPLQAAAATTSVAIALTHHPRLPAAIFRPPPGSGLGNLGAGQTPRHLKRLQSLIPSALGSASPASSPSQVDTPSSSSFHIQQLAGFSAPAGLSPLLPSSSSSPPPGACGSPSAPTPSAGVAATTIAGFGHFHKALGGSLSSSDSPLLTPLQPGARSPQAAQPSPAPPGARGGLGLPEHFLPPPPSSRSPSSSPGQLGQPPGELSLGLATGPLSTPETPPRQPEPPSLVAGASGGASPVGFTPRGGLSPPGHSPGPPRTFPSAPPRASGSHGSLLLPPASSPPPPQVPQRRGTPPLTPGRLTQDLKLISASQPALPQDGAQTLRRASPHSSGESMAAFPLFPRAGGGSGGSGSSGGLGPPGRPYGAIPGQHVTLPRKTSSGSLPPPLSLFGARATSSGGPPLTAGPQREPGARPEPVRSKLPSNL
Put plainly: Blockade of human HCN4 expressed in HEK293 cells at 5 uM at -120 f-current amplitude by patch-clamp electrophysiological assay relative to control. The format is cell-based. In outline:
as §1

Assay [3] in a line: Blockade of HCN in guinea pig spontaneously beating atria assessed as reduction of heart rate measured for 15 mins. It is filed as tissue-based, Cavia porcellus. The gist of the method: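 Isolated spontaneously beating guinea pig atria; cumulative concentrations 10-9-10-4 M applied, decrease in atrial rate recorded. EC50 obtained by fitting the concentration-effect curve to the Hill equation; mean ± SEM of three to four experiments.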

The target of assay [4] is T2, Potassium/sodium hyperpolarization-activated cyclic nucleotide-gated channel 2 (Mus musculus, UniProt O88703).
T2 sequence (O88703 whole entry): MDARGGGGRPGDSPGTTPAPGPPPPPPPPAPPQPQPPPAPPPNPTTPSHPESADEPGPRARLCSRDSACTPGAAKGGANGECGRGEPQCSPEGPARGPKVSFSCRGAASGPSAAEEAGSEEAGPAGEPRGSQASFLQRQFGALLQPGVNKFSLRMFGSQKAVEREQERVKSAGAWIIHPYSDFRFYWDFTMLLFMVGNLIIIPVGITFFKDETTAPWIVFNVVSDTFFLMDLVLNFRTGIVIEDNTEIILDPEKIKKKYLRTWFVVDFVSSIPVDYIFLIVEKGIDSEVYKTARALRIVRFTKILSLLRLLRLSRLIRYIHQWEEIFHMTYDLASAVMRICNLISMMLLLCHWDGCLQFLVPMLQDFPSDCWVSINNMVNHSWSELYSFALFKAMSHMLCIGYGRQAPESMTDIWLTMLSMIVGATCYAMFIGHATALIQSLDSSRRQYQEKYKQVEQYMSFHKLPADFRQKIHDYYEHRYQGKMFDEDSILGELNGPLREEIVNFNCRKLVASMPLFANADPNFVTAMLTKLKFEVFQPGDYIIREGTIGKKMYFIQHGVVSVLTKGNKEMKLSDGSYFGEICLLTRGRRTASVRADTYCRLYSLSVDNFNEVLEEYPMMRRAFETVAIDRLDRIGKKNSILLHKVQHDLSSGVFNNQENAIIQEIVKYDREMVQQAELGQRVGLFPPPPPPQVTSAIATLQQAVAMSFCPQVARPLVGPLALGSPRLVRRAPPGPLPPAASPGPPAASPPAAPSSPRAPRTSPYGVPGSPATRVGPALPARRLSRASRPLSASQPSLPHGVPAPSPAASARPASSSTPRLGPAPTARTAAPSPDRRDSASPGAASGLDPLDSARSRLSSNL
Kind of assay: Blockade of mouse HCN2 expressed in HEK293 cells at -120 f-current amplitude by patch-clamp electrophysiological assay. It is filed as cell-based. In outline:
(§2)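 HEK293 cells stably transfected with mouse HCN1, mouse HCN2 or human HCN4. Patch-clamp recordings of hyperpolarization-activated f-current at varied concentrations to derive EC50.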

Assay [5] addresses Potassium/sodium hyperpolarization-activated cyclic nucleotide-gated channel 1 (Mus musculus, UniProt O88704). Kind of assay: Blockade of mouse HCN1 expressed in HEK293 cells at -120 f-current amplitude by patch-clamp electrophysiological assay. The format is cell-based. In outline: as §2
In assay [6] the target is T3, Potassium/sodium hyperpolarization-activated cyclic nucleotide-gated channel 4 (Homo sapiens, UniProt Q9Y3Q4).
T3 sequence (Q9Y3Q4 whole entry): T1 sequence (whole entry)
Put plainly: Blockade of human HCN4 expressed in HEK293 cells at -120 f-current amplitude by patch-clamp electrophysiological assay. The format is cell-based. The gist of the method:
as §2

Assay [7] in a line: Selectivity ratio of EC50 for mouse HCN2 to EC50 for human HCN4. The gist of the method: (§3)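 Selectivity expressed as the ratio of EC50 values from patch-clamp on stably transfected HEK293 cells expressing mouse HCN1, mouse HCN2 or human HCN4.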
The species named for assay [8] is Mus musculus. Kind of assay: Selectivity ratio of EC50 for mouse HCN2 to EC50 for mouse HCN1. The gist of the method: as §3
The nature of assay [9]: Selectivity ratio of EC50 for mouse HCN1 to EC50 for human HCN4. In outline: as §3
Assay [10] is filed under the species Mus musculus. Put plainly: Selectivity ratio of EC50 for mouse HCN1 to EC50 for mouse HCN2. The gist of the method:
as §3

Sequence of Potassium/sodium hyperpolarization-activated cyclic nucleotide-gated channel 1 (Mus musculus) (O88704 whole entry): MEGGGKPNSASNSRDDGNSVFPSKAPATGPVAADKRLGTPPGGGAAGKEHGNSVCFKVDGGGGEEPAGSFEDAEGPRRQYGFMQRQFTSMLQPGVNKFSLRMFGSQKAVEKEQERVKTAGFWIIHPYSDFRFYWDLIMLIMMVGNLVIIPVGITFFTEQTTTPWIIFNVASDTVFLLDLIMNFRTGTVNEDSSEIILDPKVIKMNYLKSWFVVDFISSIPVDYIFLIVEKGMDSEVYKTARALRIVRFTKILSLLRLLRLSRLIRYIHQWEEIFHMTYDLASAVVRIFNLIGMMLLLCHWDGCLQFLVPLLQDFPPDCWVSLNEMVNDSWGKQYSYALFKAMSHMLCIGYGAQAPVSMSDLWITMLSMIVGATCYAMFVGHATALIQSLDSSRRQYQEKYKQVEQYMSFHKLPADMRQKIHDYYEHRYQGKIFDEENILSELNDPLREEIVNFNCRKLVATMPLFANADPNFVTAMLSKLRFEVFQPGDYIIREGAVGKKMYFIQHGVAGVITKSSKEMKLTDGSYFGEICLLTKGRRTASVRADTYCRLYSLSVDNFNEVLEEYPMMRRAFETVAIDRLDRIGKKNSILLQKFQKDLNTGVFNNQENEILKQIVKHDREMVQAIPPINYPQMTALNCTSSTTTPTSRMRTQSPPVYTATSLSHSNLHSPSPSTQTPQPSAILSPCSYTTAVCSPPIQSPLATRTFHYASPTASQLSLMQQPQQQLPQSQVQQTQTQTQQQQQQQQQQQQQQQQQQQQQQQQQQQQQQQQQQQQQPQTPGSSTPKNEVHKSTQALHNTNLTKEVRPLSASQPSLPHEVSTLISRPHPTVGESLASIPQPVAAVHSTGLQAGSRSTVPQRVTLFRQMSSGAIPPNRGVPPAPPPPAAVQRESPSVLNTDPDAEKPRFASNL
Sequence of Potassium/sodium hyperpolarization-activated cyclic nucleotide-gated channel 1 (O88704 whole entry): as above

On to `COc1ccc([C@H](C)CN(C/C=C/CN2C=Cc3cc(OC)c(OC)cc3CC2=O)C/C=C/CN2C=Cc3cc(OC)c(OC)cc3CC2=O)cc1OC`, for which the residual activity in assay [1] was 93%; in assay [2] it was 83%.

Regarding `COc1ccc(CCN(C)C/C=C/CN2C=Cc3cc(OC)c(OC)cc3CC2=O)cc1OC`, the EC50 – broadly, the concentration giving half of the maximal effect – in assay [3] worked out at 11.3 µM; in assay [4], 17.2 µM; in assay [5] it was 2.31 µM; in assay [6], 7.23 µM. In addition, the residual activity in [1] turned out to be 35%; in assay [2] it was 53%.

On to `COc1ccc([C@H](C)CN(C)C/C=C/CN2C=Cc3cc(OC)c(OC)cc3CC2=O)cc1OC`, for which the results for the residual activity in [1] and in [2] were 85% and 71%, respectively.

Take `COc1ccc([C@@H](C)CN(C/C=C/CN2C=Cc3cc(OC)c(OC)cc3CC2=O)C/C=C/CN2C=Cc3cc(OC)c(OC)cc3CC2=O)cc1OC`: the results for the residual activity in [1] and in assay [2] were 60% and 73%, respectively.

As for `COc1ccc([C@H](C)CN(C)C/C=C\CN2C=Cc3cc(OC)c(OC)cc3CC2=O)cc1OC`, the EC50 in [4] amounted to 25.5 µM; in assay [5] it was 31.3 µM; in assay [6], 31.6 µM. For the same compound, the residual activity was found to be 76% in [1] and 91% in [2].

On to `COc1ccc(CCN(C)CCCN2CCc3cc(OC)c(OC)cc3CC2=O)cc1OC` [ZATEBRADINE], for which the EC50 in [3] amounted to 13.4 µM; in assay [4], 5.45 µM; in [5], 16.8 µM; in assay [6], 8.57 µM.

As for `COc1ccc([C@@H](C)CN(C)C/C=C\CN2C=Cc3cc(OC)c(OC)cc3CC2=O)cc1OC`, the EC50 in [3] was 7.1 µM; in assay [4], 2.3 µM; in [5], 9.41 µM; in [6] it was 24.9 µM. Also, the results for the Selectivity ratio (in [7]; in the assay listed under Mus musculus [8]) were 10 and 4, respectively. Besides, the residual activity was found to be 63% in [1] and 83% in assay [2].

Take `COc1ccc(CCN(C/C=C\CN2C=Cc3cc(OC)c(OC)cc3CC2=O)C/C=C\CN2C=Cc3cc(OC)c(OC)cc3CC2=O)cc1OC`: the EC50 in assay [4] was found to be 147 µM; in [5], 107 µM; in [6] it was 70.7 µM. For the same compound, the residual activity in assay [1] was 82%; in assay [2], 75%.

For `COc1ccc(CCN(C)C/C=C\CN2C=Cc3cc(OC)c(OC)cc3CC2=O)cc1OC`, the EC50 in [3] worked out at 15.8 µM; in [4], 24.6 µM; in [5], 5.6 µM; in [6], 7.14 µM. For the same compound, the residual activity in [1] is 53%; in assay [2], 59%.

Turning to `COc1ccc([C@@H](C)CN(C)C/C=C/CN2C=Cc3cc(OC)c(OC)cc3CC2=O)cc1OC`, the residual activity in assay [1] amounted to 85%; in assay [2], 72%.

For `COc1ccc([C@H](C)CN(C/C=C\CN2C=Cc3cc(OC)c(OC)cc3CC2=O)C/C=C\CN2C=Cc3cc(OC)c(OC)cc3CC2=O)cc1OC`, the values for the concentration giving a half-maximal response (EC50) in [4], in assay [5] and in [6] were 50.1 µM, 17.9 µM and 136 µM, respectively. Also, the residual activity in [1] was 76%; in [2], 92%.

With `COc1cc2c(cc1OC)CC(=O)N(CCCN(C)C[C@H]1Cc3cc(OC)c(OC)cc31)CC2` [IVABRADINE], the EC50 amounted to 4.52 µM in assay [4], 4.5 µM in [5] and 4.28 µM in [6]. Moreover, the residual activity in [1] was found to be 47%; in assay [2] it was 49%.

For the compound `COc1ccc([C@@H](C)CN(C/C=C\CN2C=Cc3cc(OC)c(OC)cc3CC2=O)C/C=C\CN2C=Cc3cc(OC)c(OC)cc3CC2=O)cc1OC`, the Selectivity ratio in [9] worked out at 170; in the assay filed under Mus musculus [10], 30. Further, the EC50 in assay [3] worked out at 113 µM; in assay [4] it was 18.3 µM; in assay [5], 0.6 µM; in assay [6], 104 µM. Further, the residual activity came to 27% in assay [1] and 93% in assay [2].
